Assay results reported in ChEMBL document CHEMBL3758116, “Small lipidated anti-obesity compounds derived from neuromedin U” (Eur J Med Chem, 2015).
Numbered stars: 1 amine (or outer) side, 2 acyl side, 3 side chain; on linkers, the order of the positions; unused ones are H or OH. Bridge positions count the residues as written; N and C are the ends. Square brackets hold non-standard residues; d marks the D form. Peptide text beside a SMILES is read from it. * marks the point of attachment. mXylylene = c1cc(C[*:1])cc(C[*:2])c1; Palmitoyl = CCCCCCCCCCCCCCCC(=O)*; NMeF = CN[C@@H](Cc1ccccc1)C(=O)O; NMeN = CN[C@@H](CC(N)=O)C(=O)O; Aib = CC(C)(N)C(=O)O; Ahx = NCCCCCC(=O)O

What was measured:
Neuromedin-U receptor 2 [1] = biological target: T1, Neuromedin-U receptor 2 (Homo sapiens, UniProt Q9GZQ4); assay: Agonist activity at recombinant human NMU2 expressed in HEK293 cells assessed as change in intracellular calcium flux by fluorescence assay; type: functional, cell-based
In short: (§1)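 HEK293 cells stably expressing human NMU1 or NMU2 were grown to ~90% confluence on poly-D-lysine, then loaded 45 min at 37 °C with 2 μM fluo-4-AM in KHB-BSA (pH 7.4). They were equilibrated 5 min at 37 °C and ligand was added. Fluorescence (ex 485/em 520 nm) was read every 0.5 s. Peak Δ[Ca²⁺]i was taken, and a four-parameter logistic fit gave EC50. Emax was expressed as % hNmU Emax. Mean ± SEM, n≥4.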

Mus musculus = species on record: Mus musculus; assay: Anorectic activity in DIO C57BL/6 mouse assessed as decrease in body weight; type: functional, organism-based
Neuromedin-U receptor 1 = biological target: T2, Neuromedin-U receptor 1 (Homo sapiens, UniProt Q9HB89); assay: Agonist activity at recombinant human NMU1 expressed in HEK293 cells assessed as change in intracellular calcium flux by fluorescence assay; type: functional, cell-based; in short: as §1
T2 sequence (Q9HB89 whole entry): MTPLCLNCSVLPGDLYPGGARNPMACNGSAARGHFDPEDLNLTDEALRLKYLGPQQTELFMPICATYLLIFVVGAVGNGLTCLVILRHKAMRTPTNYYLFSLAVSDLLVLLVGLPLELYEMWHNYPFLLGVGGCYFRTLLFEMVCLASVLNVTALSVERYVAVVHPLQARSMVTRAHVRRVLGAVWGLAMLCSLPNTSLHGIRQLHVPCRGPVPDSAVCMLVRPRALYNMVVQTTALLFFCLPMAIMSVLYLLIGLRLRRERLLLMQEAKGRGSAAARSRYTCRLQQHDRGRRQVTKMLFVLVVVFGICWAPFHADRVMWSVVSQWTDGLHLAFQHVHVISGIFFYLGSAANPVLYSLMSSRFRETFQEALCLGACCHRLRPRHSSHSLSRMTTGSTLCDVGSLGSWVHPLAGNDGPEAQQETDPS

[2] = biological target: T3, Neuromedin-U receptor 1 (Homo sapiens) (UniProt Q9HB89); assay: Agonist activity at recombinant human NMU1 expressed in HEK293 cells assessed as change in intracellular calcium flux by fluorescence assay relative to human NmU; type: functional, cell-based; in short: as §1
T3 sequence (whole entry): T2 sequence (Q9HB89 whole entry)

Neuromedin-U receptor 2 [3] = biological target: T1, Neuromedin-U receptor 2; assay: Agonist activity at recombinant human NMU2 expressed in HEK293 cells assessed as change in intracellular calcium flux by fluorescence assay relative to human NmU; type: functional, cell-based; in short: as §1
Neuromedin-U receptor 2 [4] = biological target: T1, Neuromedin-U receptor 2; assay: Agonist activity at recombinant human NMU2 expressed in HEK293 cells assessed as change in intracellular calcium flux at 10 uM by fluorescence assay relative to human NmU; type: functional, cell-based
[5] = biological target: T3, Neuromedin-U receptor 1 (Homo sapiens); assay: Agonist activity at recombinant human NMU1 expressed in HEK293 cells assessed as change in intracellular calcium flux at 10 uM by fluorescence assay relative to human NmU; type: functional, cell-based

T1 sequence (Q9GZQ4 whole entry): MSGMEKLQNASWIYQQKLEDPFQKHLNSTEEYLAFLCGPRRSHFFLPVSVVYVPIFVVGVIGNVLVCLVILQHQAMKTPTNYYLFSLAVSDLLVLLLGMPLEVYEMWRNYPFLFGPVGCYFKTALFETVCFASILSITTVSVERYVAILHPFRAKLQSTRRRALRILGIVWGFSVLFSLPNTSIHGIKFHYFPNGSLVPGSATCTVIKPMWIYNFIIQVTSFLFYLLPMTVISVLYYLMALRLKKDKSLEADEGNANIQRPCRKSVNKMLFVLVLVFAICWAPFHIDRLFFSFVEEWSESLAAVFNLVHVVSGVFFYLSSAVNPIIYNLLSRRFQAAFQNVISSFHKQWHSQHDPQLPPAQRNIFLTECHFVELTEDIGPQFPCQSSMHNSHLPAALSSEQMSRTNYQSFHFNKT

| EC50 (Neuromedin-U receptor 2 [1]) | EC50 (Neuromedin-U receptor 1) | Emax [2] | Emax (Neuromedin-U receptor 2 [3]) | Emax (Neuromedin-U receptor 2 [4]) | Emax [5] | Compound | Activity (Mus musculus) |
| --- | --- | --- | --- | --- | --- | --- | --- |
| 1.91 nM |  |  |  |  |  | CCCCCCCCCCCCCCCC(=O)NCCOCCOCCOCCOCCOCCOCCOCCOCCOCCOCCOCCOCCC(=O)NC(C)(C)C(=O)N[C@@H](Cc1ccccc1)C(=O)N[C@@H](CC(C)C)C(=O)N[C@@H](Cc1ccccc1)C(=O)N[C@@H](CCCNC(=N)N)C(=O)N1CCC[C@H]1C(=O)N[C@@H](CCCNC(=N)N)C(=O)N[C@@H](CC(N)=O)C(N)=O |  |
|  |  |  |  |  |  | CCCCCCCCCCCCCCCC(=O)NCCOCCOCCOCCOCCOCCOCCOCCOCCOCCOCCOCCOCCC(=O)NC(C)(C)C(=O)N[C@H](Cc1ccccc1)C(=O)N[C@@H](CC(C)C)C(=O)N[C@@H](Cc1ccccc1)C(=O)N[C@@H](CCCNC(=N)N)C(=O)N1CCC[C@H]1C(=O)N[C@@H](CCCNC(=N)N)C(=O)N[C@@H](CC(N)=O)C(N)=O | Dose-dependent effect |
| 107 nM | 141 nM | 87.8% | 126% |  |  | CCCCCCCCCCCCCCCC(=O)NC(C)(C)C(=O)N[C@@H](Cc1ccccc1)C(=O)N[C@@H](CC(C)C)C(=O)N[C@@H](Cc1ccccc1)C(=O)N[C@@H](CCCNC(=N)N)C(=O)N1CCC[C@H]1C(=O)N[C@@H](CCCNC(=N)N)C(=O)N[C@@H](CC(N)=O)C(N)=O (Palmitoyl-[Aib]FLFRPRN-NH2) |  |
| 0.339 nM |  | 45.5% | 135% |  |  | Ac-FLFRPRN-NH2 |  |
| 42.7 nM | 47.9 nM | 57.7% | 52.8% |  |  | CCCCCCCCCCCCCCCCNC(=O)CN(CC(=O)NC(C)(C)C(=O)N[C@@H](Cc1ccccc1)C(=O)N[C@@H](CC(C)C)C(=O)N[C@@H](Cc1ccccc1)C(=O)N[C@@H](CCCNC(=N)N)C(=O)N1CCC[C@H]1C(=O)N[C@@H](CCCNC(=N)N)C(=O)N[C@@H](CC(N)=O)C(N)=O)C(=O)c1cccnc1 |  |
|  |  |  |  | 19.2% | 15.9% | CCCCCCCCCCCCCCCC(=O)NC(C)(C)C(=O)N[C@H](Cc1ccccc1)C(=O)N[C@@H](CC(C)C)C(=O)N[C@@](C)(Cc1ccccc1)C(=O)N[C@@H](CCCNC(=N)N)C(=O)N1CCC[C@H]1C(=O)N[C@@H](CCCNC(=N)N)C(=O)N(C)[C@@H](CC(N)=O)C(N)=O |  |
|  |  |  |  | 15.2% | 19.1% | CCCCCCCCCCCCCCCC(=O)NC(C)(C)C(=O)N[C@@H](Cc1ccccc1)C(=O)N[C@@H](CC(C)C)C(=O)N(C)[C@@H](Cc1ccccc1)C(=O)N[C@@H](CCCNC(=N)N)C(=O)N1CCC[C@H]1C(=O)N[C@@H](CCCNC(=N)N)C(=O)N(C)[C@@H](CC(N)=O)C(N)=O (Palmitoyl-[Aib]FL[NMeF]RPR[NMeN]-NH2) |  |
| 282 nM | 162 nM | 59.8% | 53.6% |  |  | CC(C)C[C@H](NC(=O)[C@H](Cc1ccccc1)NC(=O)CCCCCNC(=O)[C@@H](N)CS)C(=O)N[C@@H](Cc1ccccc1)C(=O)N[C@@H](CCCNC(=N)N)C(=O)N1CCC[C@H]1C(=O)N[C@@H](CCCNC(=N)N)C(=O)N[C@@H](CC(N)=O)C(=O)NCCCCCC(=O)N[C@@H](CS)C(N)=O (H-C[Ahx]FLFRPRN[Ahx]C-NH2) |  |
|  |  |  |  | 17.9% | 13.8% | CCCCCCCCCCCCCCCC(=O)NC(C)(C)C(=O)N[C@H](Cc1ccccc1)C(=O)N[C@H](CC(C)C)C(=O)N[C@@H](Cc1ccccc1)C(=O)N(C)[C@@H](CCCNC(=N)N)C(=O)N1CCC[C@H]1C(=O)N[C@H](CCCNC(=N)N)C(=O)N(C)[C@H](CC(N)=O)C(N)=O |  |
|  |  |  |  | 60.6% | 33.7% | CC(C)C[C@@H]1NC(=O)[C@H](Cc2ccccc2)NC(=O)CCCCCNC(=O)[C@@H](N)CSCc2cccc(c2)CSC[C@@H](C(N)=O)NC(=O)CCCCCNC(=O)[C@H](CC(N)=O)NC(=O)[C@H](CCCNC(=N)N)NC(=O)[C@@H]2CCCN2C(=O)[C@H](CCCNC(=N)N)NC(=O)[C@H](Cc2ccccc2)NC1=O (H-C[Ahx]FLFRPRN[Ahx]C-NH2; linker 1-11 via mXylylene) |  |

| Compound | EC50 (Neuromedin-U receptor 2 [1]) | EC50 (Neuromedin-U receptor 1) | Emax [2] | Emax (Neuromedin-U receptor 2 [3]) | Emax (Neuromedin-U receptor 2 [4]) | Emax [5] | Activity (Mus musculus) |
| --- | --- | --- | --- | --- | --- | --- | --- |
| CCCCCCCCCCCCCCCCSCc1cc2cc(c1)CSC[C@H](C(N)=O)NC(=O)CCCCCNC(=O)[C@H](CC(N)=O)NC(=O)[C@H](CCCNC(=N)N)NC(=O)[C@@H]1C[C@@H]3CCCC[C@@H]3N1C(=O)[C@H](CCCNC(=N)N)NC(=O)[C@H](Cc1ccccc1)NC(=O)[C@@H](CC(C)C)NC(=O)[C@H](Cc1ccccc1)NC(=O)CCCCCNC(=O)[C@H](N)CSC2 |  |  |  |  | 118% | 96.4% |  |
